# CHRM1 antagonist – human CHRM1 antagonism. P11229. 360,000 compounds, 1.3% hits. inhibition, % at 3 µM. CHO-K1 hM1, Fluo-8 calcium fluorescence, ACh EC80 antagonist. AID 588852;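 active = percent inhibition above its own plate's cutoff, namely the mean of that plate's compound wells plus 3 SD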;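 also: peak over basal fluorescence ratio during 140 s after agonist addition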
# Target sequence (P11229 whole entry, looked up): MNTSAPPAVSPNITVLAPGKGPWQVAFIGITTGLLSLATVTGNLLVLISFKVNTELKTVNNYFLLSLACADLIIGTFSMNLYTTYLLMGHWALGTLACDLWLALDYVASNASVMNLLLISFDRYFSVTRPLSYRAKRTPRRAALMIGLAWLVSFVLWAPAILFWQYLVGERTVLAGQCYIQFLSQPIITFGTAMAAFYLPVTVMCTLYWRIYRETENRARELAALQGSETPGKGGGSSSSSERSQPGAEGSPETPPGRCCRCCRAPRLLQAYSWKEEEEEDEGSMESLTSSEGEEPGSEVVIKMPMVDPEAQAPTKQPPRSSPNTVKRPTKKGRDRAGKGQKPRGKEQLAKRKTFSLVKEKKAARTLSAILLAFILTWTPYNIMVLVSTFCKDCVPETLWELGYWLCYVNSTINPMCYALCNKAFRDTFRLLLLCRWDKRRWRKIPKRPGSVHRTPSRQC
# TAAR1 ag – agonists of human TAAR1. CHO RD-HGA16 TAAR1, Fluo-8 calcium fluorescence; vehicle wells 0%, saturating PEA agonist 100%. 360,000 compounds, 0.99% hits. activation, % at 3 µM;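 active = activation above the mean activation of all test compounds in the run plus 3 SD, cut at about 38% in these data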
#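 System: CHO RD-HGA16 cells carrying human TAAR1 plus Gα16; Incubation: 17-24 h seeding, 75 min 37 °C dye, 30 min RT; Measured by: Fluo-8 fluorescence, 5 s baseline then 140 s kinetic read; Control set: DMSO and PEA EC100; Replication: single well for each compound.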
# M1 PAM – positive allosteric modulators of human M1 muscarinic receptor; 360,000 compounds, 0.088% hits; activation, % at 3 µM; CHO-K1 hM1, Fluo-8 calcium fluorescence, ACh EC20; 0% = ACh EC20, 100% = maximal ACh; AID 588819; P11229; in the data active = activation above about 19%, passing the limit was not always enough
# TAAR1 antag – antagonists of human TAAR1 | 360,000 compounds, 1.5% hits | inhibition, % at 3 µM | Q96RJ0 | CHO RD-HGA16 TAAR1, Fluo-8 calcium fluorescence, antagonist;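 active = inhibition above a per-plate cutoff, the mean inhibition of test compounds on that plate plus 3 SD, cut at about 49% in these data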
#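 Assay system: CHO-derived RD-HGA16 cells stably expressing human TAAR1 plus Gα16. Timing: 140 s kinetic read after compound, 140 s after agonist. Technique: kinetic Fluo-8 calcium fluorescence measurement. Measure: % inhibition of agonist calcium response.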
# M1 ag – activates human CHRM1 receptor | P11229 | CHO-K1 hM1, Fluo-8 calcium fluorescence, agonist mode; 0% DMSO, 100% acetylcholine EC100 | activation, % at 3 µM | 360,000 compounds, 0.33% hits | AID 588814;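 active = activation above the run's mean compound activation plus 3 SD, cut at about 16% in these data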;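 also: peak over basal fluorescence ratio within a 140 s kinetic read after compound addition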
# TAAR1 ag confirm – human TAAR1 agonism, confirmed. CHO RD-HGA16 TAAR1, Fluo-8 calcium fluorescence; scaled: DMSO 0%, maximal phenethylamine 100%. AID 651783. shares compounds with TAAR1 ag. 2,400 compounds, 82% hits. activation, % at 3 µM;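 active = activation above a cutoff set at the run's mean compound activation plus 3 SD, cut at about 39% in these data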
# Ga16 ag counter – nonselective agonist in parental cells, TAAR1 agonist counter-screen | 2,400 compounds, 50% hits | AID 651787 | activation, % at 3 µM | shares compounds with TAAR1 ag | CHO-Ga16 parental, Fluo-8 calcium fluorescence; normalized to maximal ATP response, DMSO zero;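 active = activation above the run cutoff, the mean activation over all tested wells plus 3 SD, cut at about 12% in these data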
# TAAR1 desensitize – human TAAR1 agonist that also desensitizes the receptor | shares compounds with TAAR1 ag | CHO RD-HGA16 hTAAR1, Fluo-8 calcium, beta-PEA response inhibition | inhibition, % at 3 µM | 2,400 compounds, 46% hits;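 active = inhibition above the run cutoff, the mean inhibition of all test compounds plus 3 SD, cut at about 49% in these data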;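 also: beta-PEA stimulus applied at its EC80; loss of beta-PEA calcium signal after compound pretreatment read as receptor desensitization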
# Ga16 nonsel ant – nonselective Ga16 antagonist in TAAR1 agonist counter-screen; AID 651952; inhibition, % at 3 µM; 2,400 compounds, 39% hits; shares compounds with TAAR1 ag; CHO-Ga16 ATP-induced calcium, Fluo-8 fluorescence;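 active = inhibition above the plate's mean compound inhibition plus 3 SD, computed per plate, cut at about 22% in these data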
# A number is an active result; – = inactive; · = not tested or not shown. Compounds with a hit are over-represented: about 3.4% of the library has one in this group of screens.
SMILES,CHRM1 antagonist,TAAR1 ag,M1 PAM,TAAR1 antag,M1 ag,TAAR1 ag confirm,Ga16 ag counter,TAAR1 desensitize,Ga16 nonsel ant
CCC(CC)C(=O)Nc1cccc(C(=O)Nc2ccc(OC)cc2[N+](=O)[O-])c1,–,78,–,77,23,45,–,–,–
Cc1cc(C)c(OCCCNCc2ccccc2)c(Br)c1,–,–,–,–,–,·,·,·,·
Cc1ccc(S(=O)(=O)N(C)c2ccc(OCC(=O)Nc3cc(C(=O)O)ccc3Cl)cc2)cc1,·,–,·,–,·,·,·,·,·
CCOC(=O)C1(C)CCCCN1C(=O)c1ccoc1 (stereo unspecified),–,–,–,–,–,·,·,·,·
COc1ccc(NC(=O)Nc2cccc3c2O[C@H](CN(C)C(=O)Nc2ccc(C(F)(F)F)cc2)[C@@H](C)CN([C@H](C)CO)C3=O)cc1,–,·,–,·,–,·,·,·,·
CC1=C(C)CS(=O)N(S(=O)(=O)c2ccc(Cl)cc2)C1 (stereo unspecified),–,77,–,–,–,77,54,–,–
Cc1ccc(-c2noc(-c3ccccc3C(=O)NCc3ccco3)n2)cc1,–,–,–,–,–,·,·,·,·
CCOCCCNc1ncnc2c1[nH]c1ccccc12,–,–,–,–,–,·,·,·,·
Cc1ccc(CCNC(=O)CCCn2nc(C)c3c(C)n(-c4ccc(C)cc4)nc3c2=O)cc1,–,–,–,–,–,·,·,·,·
COc1cc(N=c2ssnc2Cl)c(OC)cc1Cl,–,59,–,–,–,49,38,–,33
COC(=O)[C@]12CCCCC=C1N(CCC1=CCCCC1)C(=O)[C@H](CC(=O)NCCCCc1ccccc1)C2,·,–,·,–,·,·,·,·,·
COC(=O)[C@]12C[C@H](CC(=O)NCCc3ccccc3OC)C(=O)N(Cc3ccc4c(c3)OCO4)C1=C[C@H](COCc1ccccc1)O[C@@H]2C,·,·,·,·,·,·,–,·,–
O=C(Nc1ccc(C(F)(F)F)cc1)c1ccccc1,–,52,–,63,–,–,12,–,–
N/C(Cc1cccc2ccccc12)=N\OC(=O)COc1ccccc1,–,53.9,–,–,–,61.2,–,–,–
CCc1nc2c(OCc3ccc(C(F)(F)F)cc3)cccn2c1N(C)C(=O)C1CC1,–,–,–,–,–,·,·,·,·
Nc1ccc2c3c(cccc13)C(=O)N(c1ccccc1)C2=O,52,403,–,85,121,176,147,53,50
CC1(c2ccc(Cl)cc2)NC(=O)N(CC(=O)N2CCc3ccccc32)C1=O (stereo unspecified),–,96.9,–,72.7,38.8,114.0,74.2,77.0,55.1
CCn1c(CSc2nc(C)cc(C)n2)nnc1SCC(=O)Nc1nc(-c2ccccc2)cs1,–,59,–,–,–,65,32,–,33
Cc1ccc(-c2cc(C(F)(F)F)n3nc(C(=O)Nc4c(C)n(C)n(-c5ccccc5)c4=O)cc3n2)cc1,–,–,–,–,–,·,·,·,·
Cc1ccccc1-c1cc2nc(NCc3ccc(N(C)C)cc3)n(C)c(=O)c2s1,–,–,–,–,–,·,·,·,·
Cc1ccc(Cn2nnc(C(=O)Nc3cccc(C)c3C)c2N)cc1,–,118,–,81,39,123,85,87,59
Clc1ccc(OCCNCCc2ccccc2)cc1,–,80.5,–,–,–,91.8,–,75.3,–
COc1ccc(/C=C/C(=O)c2ccc([N+](=O)[O-])o2)cc1OC,·,59,·,–,·,47,17,49,31
O=C(N[C@H](C(=O)N1CCC[C@H]1C(=O)NCCc1ccccc1Cl)C1CCCCC1)c1cccs1,·,·,·,·,·,·,–,·,–
